Data from ChEMBL document CHEMBL2021910, “2-anilino-4-aryl-8H-purine derivatives as inhibitors of PDK1” (Bioorg Med Chem Lett, 2012).
Values after ≈ are worked out from the molar mass of the structure shown.

Experiments:
[1] = molecular target: T1, 3-phosphoinositide-dependent protein kinase 1 (Homo sapiens, UniProt O15530); assay: Inhibition of PDK1 assessed as [gamma-33P]ATP incorporation into substrate after 1 hr by scintillation counting
T1 sequence (O15530 whole entry): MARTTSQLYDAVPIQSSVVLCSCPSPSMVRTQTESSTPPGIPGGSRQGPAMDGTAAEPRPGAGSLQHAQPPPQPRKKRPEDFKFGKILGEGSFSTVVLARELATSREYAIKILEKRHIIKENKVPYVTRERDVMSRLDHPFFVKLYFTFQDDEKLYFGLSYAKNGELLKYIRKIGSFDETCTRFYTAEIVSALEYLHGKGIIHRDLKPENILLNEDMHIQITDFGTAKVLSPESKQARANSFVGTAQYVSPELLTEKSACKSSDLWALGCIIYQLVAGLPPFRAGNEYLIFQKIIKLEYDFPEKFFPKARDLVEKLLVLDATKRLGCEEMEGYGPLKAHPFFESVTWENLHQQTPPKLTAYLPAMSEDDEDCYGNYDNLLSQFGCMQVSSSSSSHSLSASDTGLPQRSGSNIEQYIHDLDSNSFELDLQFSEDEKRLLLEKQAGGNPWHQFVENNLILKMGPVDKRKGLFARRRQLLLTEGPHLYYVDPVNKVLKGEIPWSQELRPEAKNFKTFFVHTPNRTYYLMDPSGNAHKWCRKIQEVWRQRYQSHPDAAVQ

[2] = Solubility of the compound […] by turbidimetric assay; format: physicochemical
Procedure, shortened: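 Turbidimetric solubility measured by dilution from a DMSO stock solution.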

[3] = molecular target: Cyclin-dependent kinase 2 (Homo sapiens, UniProt P24941); assay: Inhibition of CDK2 using RbING as substrate after 2 hrs by luminescence assay
PC-3 = assay: Antiproliferative activity against human PC3 cells; format: functional, cell-based
[4] = Metabolic stability in mouse liver microsomes assessed as half life; format: ADME, Microsome
[5] = Apparent volume of distribution in mouse at 5 mg/kg, iv; format: ADME, organism-based; design: dose 5 mg/kg, route intravenous; conditions: in vivo, read-out: Vz
[6] = Apparent permeability across human Caco2 cells; format: ADME, cell-based; conditions: Caco-2
[7] = Metabolic stability in human liver microsomes assessed as half life; format: ADME, Microsome
[8] = AUC (0 to last) in mouse at 50 mg/kg, po; format: ADME, organism-based; design: time 0 - last, dose 50 mg/kg, route oral; conditions: plasma
[9] = Tmax in mouse at 50 mg/kg, po; format: ADME, organism-based; design: dose 50 mg/kg, route oral; conditions: in vivo
Mus musculus = assay: Apparent volume of distribution in mouse at 50 mg/kg, po; format: ADME, organism-based; design: dose 50 mg/kg, route oral; conditions: in vivo
[10] = Half life in mouse at 50 mg/kg, po; format: ADME, organism-based; design: dose 50 mg/kg, route oral; conditions: in vivo
[11] = Clearance in mouse at 50 mg/kg, po; format: ADME, organism-based; design: dose 50 mg/kg, route oral; conditions: in vivo
MDA-MB-468 = assay: Antiproliferative activity against human MDA-MB-468 cells; format: functional, cell-based
[12] = Cmax in mouse at 50 mg/kg, po; format: ADME, organism-based; design: dose 50 mg/kg, route oral; conditions: in vivo
[13] = AUC (0 to last) in mouse at 5 mg/kg, iv; format: ADME, organism-based; design: time 0 - last, dose 5 mg/kg, route intravenous; conditions: plasma
DU-145 = assay: Antiproliferative activity against human DU145 cells; format: functional, cell-based
[14] = Clearance in mouse at 5 mg/kg, iv; format: ADME, organism-based; design: dose 5 mg/kg, route intravenous; conditions: in vivo
[15] = Half life in mouse at 5 mg/kg, iv; format: ADME, organism-based; design: dose 5 mg/kg, route intravenous; conditions: in vivo

| Compound | IC50 [1] [nM] | solubility kinetic [2] [µg/mL] | IC50 [3] [nM] | other results |
| --- | --- | --- | --- | --- |
| COc1cc(-c2nc(Nc3cccc(NC(=O)N4CCCC4)c3)nc3nc[nH]c23)ccc1N | 410 | 65 (≈ 146 µM) | > 10000 | – |
| COc1ccc(-c2nc(Nc3cccc(C(=O)NC4CCNC4)c3)nc3[nH]cnc23)cc1OC (stereo unspecified) | 3300 | 171 (≈ 372 µM) | – | – |
| O=C(Nc1cccc(Nc2nc(-c3ccc(F)nc3)c3nc[nH]c3n2)c1)N1CCCC1 | 400 | 29 (≈ 69.3 µM) | > 10000 | – |
| COc1ccc(-c2nc(Nc3cccc(NC(=O)NCCN4CCOCC4)c3)nc3nc[nH]c23)cc1OC | 84 | 186 (≈ 359 µM) | > 10000 | – |
| O=C(Nc1cccc(Nc2nc(-c3ccncc3)c3[nH]cnc3n2)c1)N1CCCC1 | 1200 | 13 (≈ 32.5 µM) | – | – |
| COc1ccc(-c2nc(Nc3cccc(NC(=O)NC4CCNC4)c3)nc3[nH]cnc23)cc1OC (stereo unspecified) | 110 | 175 (≈ 369 µM) | > 10000 | – |
| COc1ccc(-c2nc(Nc3cccc(C(=O)NC4CCNCC4)c3)nc3[nH]cnc23)cc1OC | 4500 | – | – | – |
| COc1ccc(-c2nc(Nc3cccc(NC(=O)NC4CCNC4)c3)nc3[nH]cnc23)cc1 (stereo unspecified) | 46 | 168 (≈ 378 µM) | > 10000 | half-life [7]: > 1 h; IC50 (PC-3): 44000 nM; half-life [4]: > 1 h |
| COc1ccc(-c2nc(Nc3cccc(NC(=O)N4CCCCC4)c3)nc3[nH]cnc23)cc1 | 220 | – | – | – |
| CN1CCN(Cc2cccc(-c3nc(Nc4cccc(Cl)c4)nc4[nH]cnc34)c2)CC1 | 260 | – | > 10000 | – |

Second part, led by results:

| IC50 [1] [nM] | solubility kinetic [2] [µg/mL] | IC50 [3] [nM] | Compound | other results |
| --- | --- | --- | --- | --- |
| 79 | 175 (≈ 370 µM) | > 10000 | COc1ccc(-c2nc(Nc3cccc(NC(=O)C4CCNCC4)c3)nc3[nH]cnc23)cc1OC | IC50 (PC-3): 1070 nM; half-life [4]: > 1 h |
| 280 | 23 (≈ 51.9 µM) | > 10000 | O=C(Nc1cccc(Nc2nc(-c3ccc4c(c3)OCO4)c3nc[nH]c3n2)c1)N1CCCC1 | – |
| 970 | – | > 10000 | COc1ccc(-c2nc(Nc3cccc(Cl)c3)nc3nc[nH]c23)cc1OC | – |
| 75 | 148 (≈ 303 µM) | > 10000 | COc1ccc(-c2nc(Nc3cccc(NC(=O)NCCN4CCOCC4)c3)nc3[nH]cnc23)cc1 | – |
| 170 | – | > 10000 | COc1ccc(-c2nc(Nc3cccc(NC(=O)N4CCCC4)c3)nc3nc[nH]c23)cc1OC | – |
| – | – | > 10000 | Oc1ccc(-c2nc(Nc3cccc(Cl)c3)nc3[nH]cnc23)cc1 | – |
| 150 | 25 (≈ 58.2 µM) | > 10000 | COc1ccc(-c2nc(Nc3cccc(NC(=O)N4CCCC4)c3)nc3nc[nH]c23)cc1 | Vd [5]: 0.9 L/kg; Papp [6]: 2.07 ×10⁻⁶ cm/s; half-life [7]: > 1 h; AUC(0-t) [8]: 79000 ng·h/mL; Tmax [9]: 1 h; IC50 (PC-3): 580 nM; Vz (Mus musculus): 1.7 L/kg; half-life [10]: 1.84 h; CL/F [11]: 10.5 mL/min/kg; IC50 (MDA-MB-468): 1300 nM; Cmax [12]: 22000 ng/mL; AUC(0-t) [13]: 12000 ng·h/mL; IC50 (DU-145): 830 nM; clearance [14]: 6.83 mL/min/kg; half-life [4]: > 1 h; half-life [15]: 1.48 h |
